From ChEMBL document CHEMBL1129349, “Antiretroviral agents as inhibitors of both human immunodeficiency virus type 1 integrase and protease” (J Med Chem, 1996)

Key:
[1] = target: T1, Human immunodeficiency virus type 1 protease (Human immunodeficiency virus 1, UniProt Q72874); assay: Inhibitory activity against HIV-1 protease
[2] = target: T2, Human immunodeficiency virus type 1 integrase (Human immunodeficiency virus 1, UniProt Q7ZJM1); assay: (§1) Inhibitory activity against HIV-1 integrase
Summary of the method: (§2)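 Purified recombinant wild-type HIV-1 integrase, 200 nM final, preincubated with inhibitor for 30 min at 30 °C. Buffer: 25 mM MOPS pH 7.2, 7.5 mM MnCl2, 50 mM NaCl, 10% DMSO, 10% glycerol, BSA, DTT, 2-mercaptoethanol. Then 20 nM 5'-32P-labeled 21mer U5 duplex added for 60 min. Products run on denaturing 20% polyacrylamide gel and quantified by phosphorimager.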

[3] = target: T2, Human immunodeficiency virus type 1 integrase; assay: as §1; summary of the method: as §2; remark: listed apart in the source
DNA topoisomerase 1 = target: T3, DNA topoisomerase 1 (Homo sapiens, UniProt P11387); assay: Inhibitory activity against topoisomerase I.
T3 sequence (P11387 whole entry): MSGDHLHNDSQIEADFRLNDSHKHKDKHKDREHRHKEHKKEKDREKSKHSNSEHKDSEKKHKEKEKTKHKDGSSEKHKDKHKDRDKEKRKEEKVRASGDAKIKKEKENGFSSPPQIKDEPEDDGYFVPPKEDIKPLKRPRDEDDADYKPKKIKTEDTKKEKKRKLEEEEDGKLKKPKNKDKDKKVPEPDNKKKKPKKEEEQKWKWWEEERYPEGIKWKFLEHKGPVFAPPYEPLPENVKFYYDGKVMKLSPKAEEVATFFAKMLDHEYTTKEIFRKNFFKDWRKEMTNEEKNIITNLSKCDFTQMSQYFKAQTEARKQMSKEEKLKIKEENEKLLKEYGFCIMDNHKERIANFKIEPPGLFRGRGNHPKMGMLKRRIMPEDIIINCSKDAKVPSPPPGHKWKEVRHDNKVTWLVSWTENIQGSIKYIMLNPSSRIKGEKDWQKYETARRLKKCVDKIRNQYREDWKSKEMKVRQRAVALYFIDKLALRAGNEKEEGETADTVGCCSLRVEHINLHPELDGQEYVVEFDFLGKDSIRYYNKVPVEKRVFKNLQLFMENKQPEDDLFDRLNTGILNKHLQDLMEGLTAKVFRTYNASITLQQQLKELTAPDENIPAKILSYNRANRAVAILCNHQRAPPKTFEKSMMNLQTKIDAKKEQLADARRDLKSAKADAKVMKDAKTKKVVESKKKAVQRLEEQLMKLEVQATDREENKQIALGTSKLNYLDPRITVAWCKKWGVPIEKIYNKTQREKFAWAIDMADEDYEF
Summary of the method: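 Eukaryotic topoisomerase I on a duplex oligonucleotide with a single strong cleavage site, 3'-end labeled with α-[32P]cordycepin. Scored both for induction of cleavable complexes and for blocking camptothecin-induced complexes. Stopped with 0.5% SDS, proteinase K 60 min at 50 °C, denaturing 16% PAGE.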

[4] = target: T1, Human immunodeficiency virus type 1 protease; assay: Inhibitory activity against HIV-1 Protease.
CCRF-CEM [5] = assay: Inhibitory activity against HIV-1 infected CEM cells; inactive; format: functional, cell-based, Homo sapiens
[6] = test system: Simian immunodeficiency virus; assay: Inhibitory activity against simian was measured immunodeficiency virus (SIV) using 3'-processing (3'-proc); format: functional
Summary of the method: (§3)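 Recombinant FIV or SIV integrase, 600 nM final, preincubated 30 min at 30 °C with inhibitor in Mn2+/MOPS pH 7.2 buffer with 10% DMSO. 20 nM 5'-32P-labeled 21mer duplex added and incubated 60 min. The 3'-processed 19mer was resolved on denaturing 20% polyacrylamide gel and quantified by phosphorimager.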

CCRF-CEM [7] = assay: Inhibitory activity against HIV-1 infected CEM cells.; format: functional, cell-based; conditions: Homo sapiens
[8] = target: T4, Human immunodeficiency virus type 2 integrase (Human immunodeficiency virus 2, UniProt P89582); assay: Inhibitory activity against HIV-2 Integrase was measured using 3'-processing (3'-proc) assay.
T4 sequence (P89582 whole entry): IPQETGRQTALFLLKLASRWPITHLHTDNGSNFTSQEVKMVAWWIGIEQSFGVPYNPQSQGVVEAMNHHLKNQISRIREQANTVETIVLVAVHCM
Summary of the method: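 HIV-2 integrase, 200 nM final, preincubated 30 min at 30 °C with inhibitor in Mn2+/MOPS pH 7.2 buffer containing 10% DMSO. 3'-processing started with 20 nM 5'-32P-labeled 21mer duplex substrate and run 60 min more. Denaturing 20% PAGE, phosphorimager quantitation of the 19mer product.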

[9] = test system: Feline immunodeficiency virus; assay: Inhibitory activity against feline was measured immunodeficiency virus (FIV) using 3'-processing (3'-proc) assay..; format: functional; summary of the method: as §3

T2 sequence (Q7ZJM1 whole entry): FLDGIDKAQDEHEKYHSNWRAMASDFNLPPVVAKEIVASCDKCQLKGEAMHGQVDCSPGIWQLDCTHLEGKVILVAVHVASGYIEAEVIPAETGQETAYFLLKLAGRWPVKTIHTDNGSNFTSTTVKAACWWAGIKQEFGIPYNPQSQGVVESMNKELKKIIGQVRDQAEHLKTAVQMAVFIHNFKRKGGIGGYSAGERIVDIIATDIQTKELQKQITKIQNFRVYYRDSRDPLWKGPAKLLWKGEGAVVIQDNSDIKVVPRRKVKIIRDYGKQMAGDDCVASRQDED

Row | Structure (SMILES) | IC50 [1] [µM] | IC50 [2] [µM] | IC50 [3] [µM] | also measured
1 | O=C1C(=O)c2ccccc2C(O)=C1CSc1ccc(Cl)cc1 | 50 | > 100 | > 100 | 
2 | CC(C1=C(O)C(=O)c2ccccc2C1=O)C1=C(O)C(=O)c2ccccc2C1=O |  | > 100 | > 100 | 
3 | COc1cc(C(C2=C(O)C(=O)c3ccccc3C2=O)C2=C(O)C(=O)c3ccccc3C2=O)cc(Br)c1O |  | 20 | 32 | 
4 | O=C1C(O)=C(C(C#Cc2ccccc2)C2=C(O)C(=O)c3ccccc3C2=O)C(=O)c2ccccc21 |  | 72 | > 100 | 
5 | CCCCCCc1cc2c(cc1O)OC(=O)C(C(c1ccccc1)c1c(O)oc3cc(O)c(CCCCCC)cc3c1=O)C2O (configuration not stated) | 0.32 | 12 | 10.5 | 
6 | O=c1c(C(c2ccc3c(c2)OCO3)c2c(O)oc3ccccc3c2=O)c(O)oc2ccccc12 | 30 | 18 | 47 | 
7 | CC(=O)c1cccc(NC(=O)C(=O)c2c(O)oc3ccccc3c2=O)c1 | > 100 | > 100 | > 100 | 
8 | CCOc1ccc(C(C2=C(O)C(=O)c3ccccc3C2=O)C2=C(O)C(=O)c3ccccc3C2=O)cc1OC |  | > 100 | > 100 | 
9 | Cc1ccc(S(=O)(=O)N/N=C(/CCN2CCCC2)CC(c2ccccc2)c2c(O)oc3ccccc3c2=O)cc1 (configuration not stated) | > 100 | > 100 | > 100 | 
10 | O=C1C(O)=C(C(C2=C(O)C(=O)c3ccccc3C2=O)c2ccc(Cl)c(Cl)c2)C(=O)c2ccccc21 |  | 52 | 90 | 
11 | CCOC(=O)C(c1c(O)c2ccccc2oc1=O)c1c(O)c2ccccc2oc1=O [ETHYL BISCOUMACETATE] | > 100 | > 100 | > 100 | 
12 | O=c1oc2c(-c3ccccc3)cccc2c(O)c1-c1ccccc1 | 13 | > 100 | > 100 | 
13 | CC(C)c1cccc(C(C)C)c1NC(=O)C(=O)CC(=O)CC(c1ccccc1)c1c(O)oc2ccccc2c1=O (configuration not stated) | 31 | > 100 | > 100 | 
14 | O=c1c(C(c2ccc(C(c3c(O)oc4ccccc4c3=O)c3c(O)oc4ccccc4c3=O)cc2)c2c(O)oc3ccccc3c2=O)c(O)oc2ccccc12 |  | 0.8 | 1.5 | IC50 (DNA topoisomerase 1): 10 µM; IC50 [6]: 2.3 µM; IC50 [4]: 1.7 µM; IC50 (CCRF-CEM [7]): 11.5 µM; IC50 [8]: 1 µM; IC50 [9]: 2.2 µM
15 | CCCCCCC/N=C1/C(=O)c2ccccc2C(O)=C1O | 33 | > 100 | > 100 | 
16 | O=C1Oc2ccccc2C(O)C1Cc1c(O)oc2ccccc2c1=O (configuration not stated) | > 100 | > 100 | > 100 | 
17 | O=c1oc2ccccc2c(O)c1-c1ccccc1 | 32 | > 100 | > 100 | 
18 | O=C1C(O)=C(C(CCc2ccccc2)C2=C(O)C(=O)c3ccccc3C2=O)C(=O)c2ccccc21 |  | 90 | 83 | 
19 | COc1cc(C(C2=C(O)C(=O)c3ccccc3C2=O)C2=C(O)C(=O)c3ccccc3C2=O)cc(OC)c1OC |  | > 100 | > 100 | 
20 | O=C(SCc1c(O)c2ccccc2oc1=O)c1ccccc1 | > 100 | > 100 | > 100 | 
21 | COc1ccc2c(O)c(S(=O)(=O)c3ccc(C)cc3)c(=O)oc2c1 | > 100 | > 100 | > 100 | 
22 | O=C1Oc2ccccc2C(O)C1Sc1c(O)oc2ccccc2c1=O (configuration not stated) | 21 | 100 | 80 | 
23 | O=C(c1cccc([N+](=O)[O-])c1)c1c(O)oc2ccccc2c1=O | > 100 | > 100 | > 100 | 
24 | O=C1C(=O)c2ccccc2C(O)=C1Sc1ccccc1 | > 100 | > 100 | > 100 | 
25 | CC(=O)Nc1ccc(C(C2=C(O)C(=O)c3ccccc3C2=O)C2=C(O)C(=O)c3ccccc3C2=O)cc1 |  | 78 | 86 | 
26 | O=C(NC1=C(Cl)C(=O)c2ccccc2C1=O)C(=O)c1c(O)c2ccccc2oc1=O | > 100 | > 100 | > 100 | 

The next lines start with results.

Row | IC50 [1] [µM] | IC50 [2] [µM] | IC50 [3] [µM] | Structure (SMILES) | also measured
27 | 8.5 | > 100 | > 100 | O=C1C(=O)c2ccccc2C(O)=C1CCCC1CCC2CCCCC2C1 (configuration not stated) | 
28 | > 100 |  |  | O=C1C=C(O)C(=O)c2ccccc21 [LAWSONE] | 
29 | 24 | 40 | 37 | O=C1C(O)=C(C(C2=C(O)C(=O)c3ccccc3C2=O)c2ccc(Cl)cc2Cl)C(=O)c2ccccc21 | 
30 | > 100 | > 100 | > 100 | O=C(c1ccc(Cl)cc1)c1c(O)c2ccccc2oc1=O | 
31 | > 100 | > 100 | > 100 | COc1ccc2c(O)c(S(=O)(=O)c3ccc(Cl)cc3)c(=O)oc2c1 | 
32 | > 100 | > 100 | > 100 | O=c1oc2cccc(O)c2c(O)c1Cc1ccccc1 | 
33 |  | 2.7 | 7.5 | O=C1C(O)=C(C(C2=C(O)C(=O)c3ccccc3C2=O)c2ccc(C(C3=C(O)C(=O)c4ccccc4C3=O)C3=C(O)C(=O)c4ccccc4C3=O)cc2)C(=O)c2ccccc21 | IC50 (DNA topoisomerase 1): 60 µM; IC50 [4]: 0.75 µM; IC50 (CCRF-CEM [5]): Not Active
34 |  | 60 | 92 | CCOC(=O)C(C1=C(O)C(=O)c2ccccc2C1=O)C1=C(O)C(=O)c2ccccc2C1=O | 
35 | 3 | 56 | 92 | O=C1C(=O)c2ccccc2C(O)=C1Cc1ccc(Cl)cc1 | 
36 |  | > 100 | > 100 | O=C1C(O)=C(C(C2=C(O)C(=O)c3ccccc3C2=O)c2ccc(Cl)cc2)C(=O)c2ccccc21 | 
37 |  | 48 | 68 | O=C1C(O)=C(C(C2=C(O)C(=O)c3ccccc3C2=O)c2ccccc2)C(=O)c2ccccc21 | 
38 |  | > 100 | > 100 | CN(C)c1ccc(C(C2=C(O)C(=O)c3ccccc3C2=O)C2=C(O)C(=O)c3ccccc3C2=O)cc1 | 
